These results are taken from ChEMBL document CHEMBL1126090, “Electrophilic opioid ligands. Oxygen tethered alpha-methylene-gamma-lactone, acrylate, isothiocyanate, and epoxide derivatives of 6 beta-naltrexol” (J Med Chem, 1992).

Molecules are shown by their SMILES.

For assay [1], the target named is Kappa-type opioid receptor (Cavia porcellus, UniProt P41144). In words: Displacement of 0.5 nM [3H]bremazocine from guinea pig brain membrane opioid receptor kappa with 100 nM DAGO and 100 nM DPDPE. The procedure, abridged: (§1)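 Crude guinea pig brain membrane homogenate. Compounds as free amine in 50% acetic acid, serially diluted in water; nine concentrations in competition with radioligand ([3H]DAGO for μ; [3H]bremazocine plus unlabeled DAGO and DPDPE for κ). Incubated in 50 mM Tris-HCl pH 7.4, 25 °C, 1 h. Then GF/B filtration, two cold buffer rinses, scintillation counting. IC50 by log-probit analysis.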

The target in assay [2] is Mu-type opioid receptor (Cavia porcellus) (UniProt P97266). The assay is described as follows: Compound was evaluated for the percent recovery of 1.0 nM of [3H]- DAGO binding to opioid receptor mu in washed guinea pig brain membranes at 10 (nM) concentration. The class given is cell membranes. To be noted: Membrane. The method in brief:
(§2)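 Guinea pig brain membranes were exposed to ligand for 1 h at 25 °C. Washing: 4-fold dilution with buffer, 20000g for 15 min, pellet resuspended in 3 volumes of buffer, 37 °C for 15 min, recentrifuged, resuspended in the original volume. Rebinding with the named radioligand in Tris-HCl pH 7.4, 25 °C, 1 h, filtration, scintillation. Reported as percent recovery.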

Assay [3] has the same target. In words: Compound was evaluated for the percent recovery of 1.0 nM of [3H]- DAGO binding to opioid receptor mu in guinea pig brain membranes at 10 (nM) concentration protection by 1 uM Naloxone. To be noted: Membrane. Format: cell membranes. The method in brief:
(§3)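 Membranes were then washed (4-fold dilution, 20000g for 15 min, 37 °C for 15 min in 3 volumes, recentrifuged) and assayed with the named radioligand by filtration binding. Reported as percent recovery.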

Assay [4] has the same target. In words: Compound was evaluated for the percent recovery of 1.0 nM of [3H]- DAGO binding to opioid receptor mu in un washed guinea pig brain membranes at 10 (nM) concentration. The note with it: Membrane.
Assay [5] concerns the target T1, Opioid receptors; mu/kappa/delta (Homo sapiens) (UniProt P41145+P41143+P35372). The assay is described as follows: Compound was evaluated for the percent recovery of 0.5 nM of [3H]- bremazocine binding to total opioid receptor in unwashed guinea pig brain membranes at 50 (nM) concentration of the compound. The class given is cell membranes. To be noted: Cavia porcellus, Membrane, target entry is the homologue from another species.

In a further assay the target is Mu-type opioid receptor (Cavia porcellus, UniProt P97266). The assay is described as follows: inhibition of 1.0 nM [3H]- DAGO binding to guinea pig brain membrane opioid receptor mu. The method in brief: as §1
Assay [6] addresses Opioid receptors; mu/kappa/delta. In words: Inhibition of 0.5 nM [3H]bremazocine binding to guinea pig brain membrane opioid receptors. On the set-up: species or system Cavia porcellus.
Assay [7] deals with Delta-type opioid receptor (Homo sapiens) (UniProt P41143). The assay is described as follows: Compound was evaluated for the percent recovery of 1.0 nM of [3H]- DPDPE binding to Opioid receptor delta 1 in guinea pig brain membranes at 22(nM) concentration protection by 1 uM Naloxone. Format: cell membranes. The note with it: Cavia porcellus, Membrane, target entry is the homologue from another species. The procedure, abridged:
as §3

Assay [8] concerns the target T1, Opioid receptors; mu/kappa/delta (Homo sapiens). The assay is described as follows: Compound was evaluated for the percent recovery of 0.5 nM of [3H]- bremazocine binding to total opioid receptor in washed guinea pig brain membranes at 50 (nM) concentration of the compound. The class given is cell membranes. To be noted: Cavia porcellus, Membrane, target entry is the homologue from another species. The method in brief:
as §2

Assay [9] has the same target. The assay is described as follows: Compound was evaluated for the percent recovery of 0.5 nM of [3H]- bremazocine binding to total opioid receptor in guinea pig brain membranes at 50 (nM) concentration protection by 1 uM Naloxone. The class given is cell membranes. To be noted: Cavia porcellus, Membrane, target entry is the homologue from another species. The method in brief:
as §3

For assay [10], the target named is Mu-type opioid receptor (Cavia porcellus) (UniProt P97266). The assay is described as follows: Compound was evaluated for the percent recovery of 1.0 nM of [3H]- DAGO binding to opioid receptor mu in un washed guinea pig brain membranes at 10(nM) concentration. To be noted: Membrane.
The target in assay [11] is Delta-type opioid receptor (Homo sapiens) (UniProt P41143). The assay is described as follows: Compound was evaluated for the percent recovery of 1.0 nM of [3H]- DPDPE binding to Opioid receptor delta 1 in guinea pig brain membranes at 17(nM) concentration protection by 1 uM Naloxone. Format: cell membranes. The note with it: Cavia porcellus, Membrane, target entry is the homologue from another species. The procedure, abridged: as §3

Assay [12] concerns the target T1, Opioid receptors; mu/kappa/delta (Homo sapiens). In words: Compound was evaluated for the percent recovery of 0.5 nM of [3H]- bremazocine binding to of total opioid receptor in washed guinea pig brain membranes at 50 (nM) concentration of the compound. The class given is cell membranes. To be noted: Cavia porcellus, Membrane, target entry is the homologue from another species. The method in brief: as §2

The target of assay [13] is Mu-type opioid receptor (Cavia porcellus) (UniProt P97266). The assay is described as follows: Compound was evaluated for the percent recovery of 1.0 nM of [3H]- DAGO binding to opioid receptor mu in washed guinea pig brain membranes at 10(nM) concentration. To be noted: Membrane. Format: cell membranes. The method in brief: as §2
The target of assay [14] is T1, Opioid receptors; mu/kappa/delta (Homo sapiens). In words: Compound was evaluated for the percent recovery of 0.5 nM of [3H]- bremazocine binding to of total opioid receptor in unwashed guinea pig brain membranes at 50(nM) concentration of the compound. The class given is cell membranes. To be noted: Cavia porcellus, Membrane, target entry is the homologue from another species.

Sequence of Kappa-type opioid receptor (P41144 whole entry): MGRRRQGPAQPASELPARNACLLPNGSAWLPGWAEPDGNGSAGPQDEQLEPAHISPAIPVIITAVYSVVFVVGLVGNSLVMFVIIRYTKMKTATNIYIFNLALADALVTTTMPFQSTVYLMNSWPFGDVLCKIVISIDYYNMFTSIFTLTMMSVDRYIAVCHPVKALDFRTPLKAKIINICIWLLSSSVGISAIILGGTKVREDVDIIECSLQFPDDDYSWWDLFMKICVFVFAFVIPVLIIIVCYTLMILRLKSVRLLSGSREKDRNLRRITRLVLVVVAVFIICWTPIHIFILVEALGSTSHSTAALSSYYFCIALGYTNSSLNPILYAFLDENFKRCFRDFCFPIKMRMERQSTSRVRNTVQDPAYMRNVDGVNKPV
T1 sequence (P35372 whole entry, looked up): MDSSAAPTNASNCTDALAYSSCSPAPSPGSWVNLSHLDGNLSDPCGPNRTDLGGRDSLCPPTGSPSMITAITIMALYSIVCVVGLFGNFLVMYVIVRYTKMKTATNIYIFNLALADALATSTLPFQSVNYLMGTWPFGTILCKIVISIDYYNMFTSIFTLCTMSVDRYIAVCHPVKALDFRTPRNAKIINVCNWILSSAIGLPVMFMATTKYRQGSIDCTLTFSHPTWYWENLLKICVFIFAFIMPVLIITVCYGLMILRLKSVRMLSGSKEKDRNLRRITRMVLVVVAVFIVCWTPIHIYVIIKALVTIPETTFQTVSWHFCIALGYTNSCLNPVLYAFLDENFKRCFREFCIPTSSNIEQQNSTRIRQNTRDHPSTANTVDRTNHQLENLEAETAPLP
T1 sequence (P41143 whole entry, looked up): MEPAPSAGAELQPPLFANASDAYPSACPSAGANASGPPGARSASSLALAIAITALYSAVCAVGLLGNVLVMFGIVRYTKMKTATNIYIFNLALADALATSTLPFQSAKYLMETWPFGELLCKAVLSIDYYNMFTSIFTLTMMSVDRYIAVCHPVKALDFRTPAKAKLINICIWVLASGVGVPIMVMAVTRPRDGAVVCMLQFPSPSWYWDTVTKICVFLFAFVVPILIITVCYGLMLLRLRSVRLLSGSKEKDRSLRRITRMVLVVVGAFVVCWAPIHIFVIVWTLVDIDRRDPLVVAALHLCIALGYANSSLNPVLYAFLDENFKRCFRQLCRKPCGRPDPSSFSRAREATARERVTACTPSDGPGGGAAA
T1 sequence (P41145 whole entry, looked up): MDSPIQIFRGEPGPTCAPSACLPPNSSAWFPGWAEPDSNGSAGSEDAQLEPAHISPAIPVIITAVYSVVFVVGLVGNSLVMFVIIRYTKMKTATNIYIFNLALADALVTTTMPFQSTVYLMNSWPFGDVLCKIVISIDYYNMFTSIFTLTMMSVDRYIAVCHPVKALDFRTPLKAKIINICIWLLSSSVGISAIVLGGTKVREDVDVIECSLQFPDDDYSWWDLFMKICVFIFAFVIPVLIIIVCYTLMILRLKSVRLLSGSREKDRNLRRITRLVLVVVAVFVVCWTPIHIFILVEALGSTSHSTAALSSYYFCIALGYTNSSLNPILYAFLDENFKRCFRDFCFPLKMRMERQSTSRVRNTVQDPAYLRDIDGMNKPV
Sequence of Mu-type opioid receptor (P97266 whole entry): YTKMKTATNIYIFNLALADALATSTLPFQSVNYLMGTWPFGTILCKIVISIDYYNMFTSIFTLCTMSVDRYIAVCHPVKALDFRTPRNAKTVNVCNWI
Sequence of Mu-type opioid receptor (Cavia porcellus) (P97266 whole entry): as above
Sequence of Delta-type opioid receptor (Homo sapiens) (P41143 whole entry): as the sequence (P41143 whole entry, looked up) above

Turning to `C=C1C[C@H](CO[C@@H]2CC[C@@]3(OC(C)=O)[C@H]4Cc5ccc(O)c6c5[C@@]3(CCN4CC3CC3)[C@H]2O6)OC1=O`, the IC50 was 48 nM in assay [1], 2.2 nM on Mu-type opioid receptor and 15 nM in assay [6]. The % recovery in [2] turned out to be 49; in assay [3], 94; in [4] it was 10; in assay [5], 27; in [7], 86; in [8], 68. Also, the % recovery in [9] came out at 84.
As to `C=C1C[C@@H](CO[C@@H]2CC[C@@]3(OC(C)=O)[C@H]4Cc5ccc(O)c6c5[C@@]3(CCN4CC3CC3)[C@H]2O6)OC1=O`, the IC50 amounted to 25 nM in assay [1], 2.8 nM on Mu-type opioid receptor and 14 nM in assay [6]. Further, the % recovery was 55 in assay [3]; 21 in assay [10]; 71 in assay [11]; 61 in assay [9]; 54 in [12]; 71 in assay [13]. For the same molecule, in assay [14], the % recovery turned out to be 20.
With `C=C1C[C@H](CO[C@@H]2CC[C@@]3(O)[C@H]4Cc5ccc(O)c6c5[C@@]3(CCN4CC3CC3)[C@H]2O6)OC1=O`, the IC50 came out at 44 nM in assay [1], 4.2 nM on Mu-type opioid receptor and 19 nM in assay [6]. The molecule also yielded a % recovery in assay [3] of 88.
`Oc1ccc2c3c1O[C@H]1[C@H](OC[C@@H]4CO4)CC[C@@]4(O)[C@@H](C2)N(CC2CC2)CC[C@]314`: the IC50 in [1] came out at 17 nM; on Mu-type opioid receptor, 3.5 nM; in [6], 12 nM. The values for the % recovery in assay [5], in assay [8] and in assay [9] were 10, 79 and 88, respectively.
As to `C=C1C[C@@H](CO[C@@H]2CC[C@@]3(O)[C@H]4Cc5ccc(O)c6c5[C@@]3(CCN4CC3CC3)[C@H]2O6)OC1=O`, the IC50 worked out at 28 nM in assay [1], 3.4 nM on Mu-type opioid receptor and 18 nM in assay [6].
The corresponding values for `Oc1ccc2c3c1O[C@H]1[C@H](OC[C@H]4CO4)CC[C@@]4(O)[C@@H](C2)N(CC2CC2)CC[C@]314` are 17 nM, 2.9 nM and 11 nM.

The IC50 is the midpoint of a concentration-inhibition curve. A high value points to weaker potency in that assay.
